Experimental data taken from PubChem BioAssay.
The source made the active and inactive calls.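 How the source made its calls, unless noted: active means NADPH fluorescence slope more negative than the mean of all samples by about 3 SD, 99.7% confidence; inactive means the rest.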

What was measured:
[1] = inhibitors of TNFa-induced NFkB p65 translocation, primary screen, imaging, HUVEC, MLSMR starter and 10KST1 sets (AID 438;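 active means inhibition above 20% together with a positive visual image hit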;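 further: compound added about 3h40 before a 20 min TNFalpha stimulation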;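 on inhibition: signal is the nuclear over cytoplasmic p65 intensity ratio per well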); conditions: HUVEC TNFa-induced p65 nuclear translocation; cell count: measured here: nuclei count (cytotoxicity indicator), at 2.08 µM; inhibition: at 2 µM, stronger effect = higher value, 0% TNFa-plus-vehicle, 100% no-TNFa wells
[2] = reduction of polyQ htt aggregates in cells – imaging, exon1htt(103Q)mCFP cells, high-content imaging, primary screen (AID 483;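 active means visual image review flags a hit and inhibition of aggregation exceeds 20%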;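 further: compound exposure lasted 3 days before fixation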;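 on nuclei count: percent of the per-plate median nuclei count of sample wells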); conditions: exon1htt(103Q)mCFP cell line, aggregate imaging, at 2 µM; inhibition of aggregation: stronger effect = higher value; nuclei count: measured here: cell count, toxicity
[3] = endothelial E-selectin expression blockers – imaging, HUVEC, immunofluorescence, MLSMR starter and 10KST1 sets, primary screen (AID 487;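 active means visually confirmed hit in the image check and inhibition above 20%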;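 on inhibition: signal is fraction of cell area covered by stained E-selectin grains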;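 on nuclei count: 100% = median nuclei count of all wells on the same plate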); conditions: HUVEC TNFalpha-induced E-selectin immunofluorescence imaging, at 2 µM; inhibition: stronger effect = higher value; nuclei count: measured here: cell number, toxicity
[4] = molecular target: Voltage-gated potassium channel subunit beta-2 (Rattus norvegicus) (UniProt P62483); experiment: inhibitors of rat Kvbeta2 reductase activity – biochemical, NADPH fluorescence, primary screen (AID 622;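 active means fluorescence slope higher than the sample average by over 3 SD, cut at about -0.22 in these data, passing the limit was not always enough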;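 further: slope of raw intensity against log time taken from 70 to 1610 s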); conditions: recombinant KvBeta, 4-cyanobenzaldehyde reduction, at 10 µM, stronger effect = higher value
Chain of Voltage-gated potassium channel subunit beta-2 (Rattus norvegicus) (P62483 whole entry, looked up): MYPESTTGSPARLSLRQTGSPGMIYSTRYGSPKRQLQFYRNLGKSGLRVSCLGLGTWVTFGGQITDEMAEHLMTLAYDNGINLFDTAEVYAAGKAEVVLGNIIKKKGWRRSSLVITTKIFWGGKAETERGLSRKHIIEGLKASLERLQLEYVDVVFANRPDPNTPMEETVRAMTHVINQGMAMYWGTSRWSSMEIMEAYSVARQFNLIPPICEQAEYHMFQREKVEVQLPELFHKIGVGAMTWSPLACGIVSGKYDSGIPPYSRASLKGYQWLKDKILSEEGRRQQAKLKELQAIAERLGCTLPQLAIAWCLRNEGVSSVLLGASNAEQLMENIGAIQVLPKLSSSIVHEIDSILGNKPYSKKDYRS

[5] = molecular target: Voltage-gated potassium channel subunit beta-2 (Rattus norvegicus) (UniProt P62483); experiment: enhancers of rat Kvbeta2 NADPH turnover – biochemical, NADPH fluorescence, primary screen (AID 623); conditions: Recombinant KvBeta, NADPH fluorescence decrease slope, 10 min; at 10 µM; stronger effect = lower value;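 further: fluorescence intensity change per second fitted from 20 to 320 s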
[6] = molecular target: Alpha-2C adrenergic receptor (Homo sapiens) (UniProt P18825); experiment: compounds altering alpha2C-coupled GIRK flux – cell-based, HEK293 alpha2C/GIRK1/2, thallium flux, primary screen (AID 624;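 active means fluorescence slope after compound addition differing from the mean of all screened samples at 99.7% confidence, in either direction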;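 further: slope of fluorescence ratio to pre-addition baseline per second over 15 to 24 s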); conditions: thallium flux BTC fluorescence, at 10 µM, actives lie on both sides
Chain of Alpha-2C adrenergic receptor (Homo sapiens) (P18825 whole entry, looked up): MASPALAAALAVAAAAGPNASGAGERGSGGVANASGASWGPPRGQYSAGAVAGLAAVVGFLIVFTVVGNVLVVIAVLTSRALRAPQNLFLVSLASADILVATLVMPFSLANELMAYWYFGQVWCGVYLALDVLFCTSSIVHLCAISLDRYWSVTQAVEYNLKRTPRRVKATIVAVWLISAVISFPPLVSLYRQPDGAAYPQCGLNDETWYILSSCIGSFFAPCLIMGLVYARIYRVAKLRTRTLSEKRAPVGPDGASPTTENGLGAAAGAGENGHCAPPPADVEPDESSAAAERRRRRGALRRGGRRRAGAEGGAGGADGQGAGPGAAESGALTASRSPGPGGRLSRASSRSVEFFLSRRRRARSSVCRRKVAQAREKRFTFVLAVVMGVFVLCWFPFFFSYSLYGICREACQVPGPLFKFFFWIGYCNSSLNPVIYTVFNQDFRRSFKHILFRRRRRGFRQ

[7] = inhibitors of larval lipid processing in zebrafish, primary screen, whole organism, PED6 fluorescence, gall bladder and intestine (AID 686;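 active means a full or partial loss of lipid-probe fluorescence in the fish gall bladder, intestine or both, judged by eye; inactive means no fluorescence loss, or compound toxic to the fish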;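 further: larvae 5 to 7 days old with five fish per well; signal comes from phospholipase A2 cleavage of quenched PED6 carried via bile; overnight exposure to compound and PED6 before scoring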); conditions: Zebrafish larvae PED6 lipid processing, fluorescence scoring; screened at 20 µM (by protocol)
How it was run: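 Also added: quenched phospholipase substrate PED6, 100 nM final, ingested by larvae; System: zebrafish larvae, 5-7 d; Quantity: 5 larvae per well; Compound: 20 µM single dose; Schedule: overnight compound and PED6 incubation; Read-out: visual per-well fluorescence inhibition score; Measured by: By-eye fluorescence microscopy; Medium: E3.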

[8] = blockers of RIG-like receptor reporter activation – cell-based, Sendai virus stimulus, luciferase, 10K MLSCN set, TLR/RLR signaling modifier project, primary screen (AID 602276;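 active means inhibition at or above 50% at 10 µM; inactive means inhibition below 50%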;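 further: firefly luciferase from ISG56 promoter only with Renilla not read in this screen; 0% = Sendai virus plus DMSO and 100% = medium plus DMSO without virus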); conditions: HEK293 RL24 IRF3 luciferase reporter, at 10 µM, stronger effect = higher value
[9] = TLR3 IRF3 reporter activation blockers – cell-based, poly I:C stimulus, luciferase, 10K MLSCN set, primary screen (AID 602277;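 active means inhibition of the reporter signal at or above 50%; inactive means inhibition below 50%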); conditions: HEK293-TLR3 RL24 IRF3 luciferase reporter, at 10 µM, stronger effect = higher value
[10] = molecular target: Muscarinic acetylcholine receptor M4 (Homo sapiens) (UniProt P08173); experiment: M4-linked GIRK flux change, two-sided – cell-based, HEK293 M4/GIRK, thallium flux, BTC-AM, M4 allosteric agonist project, primary screen (AID 625;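 active means fluorescence slope after compound addition differing from the mean of all tested samples at 99.7% confidence, mostly higher but some lower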;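 further: thallium influx through GIRK channels coupled to M4 in HEK293 cells with BTC-AM dye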); conditions: at 10 µM, actives lie on both sides
Chain of Muscarinic acetylcholine receptor M4 (Homo sapiens) (P08173 whole entry, looked up): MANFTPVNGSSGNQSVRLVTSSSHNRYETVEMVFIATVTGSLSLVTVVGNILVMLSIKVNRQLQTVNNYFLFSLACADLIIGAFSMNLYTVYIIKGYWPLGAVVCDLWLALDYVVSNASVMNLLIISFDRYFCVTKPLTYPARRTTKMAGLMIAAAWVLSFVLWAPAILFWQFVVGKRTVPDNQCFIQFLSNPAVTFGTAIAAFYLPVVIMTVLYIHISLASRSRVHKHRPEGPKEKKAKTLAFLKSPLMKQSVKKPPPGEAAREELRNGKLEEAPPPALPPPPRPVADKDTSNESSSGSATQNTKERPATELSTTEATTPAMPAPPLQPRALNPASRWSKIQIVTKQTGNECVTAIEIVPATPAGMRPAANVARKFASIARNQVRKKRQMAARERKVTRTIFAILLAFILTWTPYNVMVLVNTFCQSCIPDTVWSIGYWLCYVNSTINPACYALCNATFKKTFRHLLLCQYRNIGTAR
How it was run: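 assay system = HEK293 cells with M4 receptor and GIRK channels | medium = pH 7.3 thallium assay buffer | doses = 10 µM final, single point | timing = cells overnight at 37 °C, BTC-AM loading 1 h, reads 2 min total | signal = BTC-AM fluorescence, 1 Hz kinetic reads | read-out = post-addition slope, 15–24 s, of baseline-normalized fluorescence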

| SMILES | cell count [1] | inhibition [1] | inhibition of aggregation [2] | nuclei count [2] [%] | inhibition [3] | nuclei count [3] [%] | fluorescence slope [4] | NADPH fluorescence slope [5] | slope [6] | outcome [7] | inhibition [8] | inhibition [9] | fluorescence slope [10] |
| --- | --- | --- | --- | --- | --- | --- | --- | --- | --- | --- | --- | --- | --- |
| COc1ccc(S(=O)(=O)Nc2ccccc2SC)cc1C | 664 | -7.1% (inactive) | 12.2% (inactive) | 102 | -125% (inactive) | 105 | -0.346 (inactive) | 1.3e-05 (inactive) | 0.00618 (inactive) | inactive | 12.4% (inactive) | 22.4% (inactive) |  |
| CCn1c(SC)nc2c(c1=O)SC(C)C2 (stereo unspecified) | 570 | -4.9% (inactive) | -5% (inactive) | 112 | -20.6% (inactive) | 118 | -0.432 (inactive) | -8.5e-05 (inactive) |  |  | 6.41% (inactive) | 15.1% (inactive) | 0.00648 (inactive) |
| CCCCCOC(=O)CSc1nnc(-c2cc(OC)c(OC)c(OC)c2)o1 | 747 | -21.6% (inactive) | 16.3% (inactive) | 116 | -73.6% (inactive) | 119 | -0.363 (inactive) | -3.4e-05 (inactive) |  |  | 3.74% (inactive) | 10.4% (inactive) | 0.00542 (inactive) |
| O=C(Nc1cccc(F)c1)c1ccc2c(c1)OCO2 | 246 | -2.1% (inactive) | 31.8% (inactive) | 83.5 | 80.7% (active) | 85 | -0.597 (inactive) | 1.2e-05 (inactive) |  |  | -56.2% (inactive) | -121% (inactive) | 0.00384 (inactive) |
| Cc1nc2ccccn2c1P(=O)(N1CCCCC1)N1CCCCC1 | 666 | -11.7% (inactive) | -0.1% (inactive) | 77 | -64.2% (inactive) | 108 | -0.526 (inactive) | -1.7e-06 (inactive) |  |  | 20.1% (inactive) | 20.6% (inactive) | 0.00464 (inactive) |
| COC(=O)C1=C(C)NC(=O)C1(NC(=O)CN1CCCC1=O)C(F)(F)F (stereo unspecified) | 879 | 3.6% (inactive) | 6.7% (inactive) | 106 | -79.8% (inactive) | 133 | -0.435 (inactive) | -7.2e-05 (inactive) |  |  | 9.49% (inactive) | 21.7% (inactive) | 0.00621 (inactive) |
| COc1ccc(/C=N/n2c(=O)[nH]c3c([nH]c4ccc(C)cc43)c2=O)cc1CN1CCOCC1 | 643 | 2.6% (inactive) | 16.8% (inactive) | 74.3 | 4.3% (inactive) | 98.4 | -0.407 (inactive) | -0.000488 (inactive) |  |  | -0.771% (inactive) | 11.2% (inactive) | 0.00369 (inactive) |
| COc1ccccc1NC(=O)C1CC(=O)N(c2ccc(F)cc2)C1 (stereo unspecified) | 402 | 4.5% (inactive) | 13.8% (inactive) | 101 | -46.4% (inactive) | 110 | -0.583 (inactive) | -9.7e-05 (inactive) |  |  | -15.4% (inactive) | -26.4% (inactive) | 0.00373 (inactive) |
| Cc1ccc(Cn2ncc3c(NCCCN4CCOCC4)ncnc32)cc1 | 642 | -14.6% (inactive) | 13.9% (inactive) | 84.8 | -8.1% (inactive) | 98.3 | -0.568 (inactive) | -1.3e-05 (inactive) |  |  | 22.3% (inactive) | 11.4% (inactive) | 0.00555 (inactive) |
| CC(=O)Nc1nc(-c2ccccc2)nc(C)c1C(C)=O | 366 | 8% (inactive) | 15% (inactive) | 88.5 | 32.4% (inactive) | 87.6 | -0.572 (inactive) | 2e-05 (inactive) |  |  | -8.51% (inactive) | 2.89% (inactive) | 0.0072 (inactive) |
| CC1CN(C(=O)CSc2ncnc3sccc23)CC(C)O1 (stereo unspecified) | 356 | -0.9% (inactive) | -13.4% (inactive) | 98.3 | -1.1% (inactive) | 102 | -0.469 (inactive) | -2.6e-05 (inactive) | 0.0052 (inactive) | inactive | 10.7% (inactive) | 11% (inactive) |  |
| COc1ccc(C(=O)OC(COc2ccccc2)Cn2ccnc2)cc1 (stereo unspecified) | 348 | -7.4% (inactive) | -15.3% (inactive) | 98 | 13.4% (inactive) | 118 | -0.291 (inactive) | 6.7e-06 (inactive) |  |  | -15.3% (inactive) | -24.8% (inactive) | 0.00691 (inactive) |
| Cc1nc2ccccn2c1C(=O)NCCCN1CCOCC1 | 521 | -7.5% (inactive) | 3% (inactive) | 102 | 11.8% (inactive) | 102 | -0.461 (inactive) | 0.000108 (inactive) |  |  | 4.89% (inactive) | 12.3% (inactive) | 0.0064 (inactive) |
| O=S(=O)(Nc1cccc2ncccc12)c1cccs1 | 469 | -38% (inactive) | -0.2% (inactive) | 67.2 | 39.3% (inactive) | 23.8 | -0.486 (inactive) | 2.1e-05 (inactive) |  |  | -7.18% (inactive) | -3.78% (inactive) | 0.0108 (active) |
| CCn1nccc1C(=O)Nc1nccs1 | 392 | -0.5% (inactive) | -32.5% (inactive) | 108 | -45.2% (inactive) | 103 | -0.456 (inactive) | -4.4e-05 (inactive) |  |  | 16.4% (inactive) | 9.69% (inactive) | 0.00538 (inactive) |
| CCN1CCN(S(=O)(=O)c2ccc(S(=O)(=O)N(CC)Cc3ccccc3)cc2)CC1 | 579 | -0.8% (inactive) | -9.2% (inactive) | 104 | -27.9% (inactive) | 108 | -0.527 (inactive) | 4.3e-06 (inactive) |  |  | 16.4% (inactive) | 16.6% (inactive) | 0.00522 (inactive) |
| Cc1csc2nc3ccccc3c(=O)n12 | 270 | 3.9% (inactive) | -14.2% (inactive) | 97.6 | -48% (inactive) | 119 | -0.579 (inactive) | -1.2e-05 (inactive) |  |  | 4.9% (inactive) | -6.37% (inactive) | 0.00358 (inactive) |
| O=C(CSc1nnc(-c2ccccc2Cl)n1Cc1ccco1)Nc1ccc2c(c1)OCCO2 | 309 | 0.8% (inactive) | 3.4% (inactive) | 88.5 | -75.1% (inactive) | 107 | -0.391 (inactive) | -9.8e-05 (inactive) |  |  | 8.89% (inactive) | 18.1% (inactive) | 0.00631 (inactive) |
| CC(Sc1nnnn1-c1ccccc1)C(=O)Nc1ccc(Cl)cn1 (stereo unspecified) | 570 | -12.8% (inactive) | -5.6% (inactive) | 108 | -139% (inactive) | 131 | -0.426 (inactive) | 2.6e-05 (inactive) |  |  | 16% (inactive) | 19.9% (inactive) | 0.00566 (inactive) |
| COC(=O)C1C2C=CC3(CN(CC4CCCO4)C(=O)C13)O2 (stereo unspecified) | 504 | 4% (inactive) | -7.3% (inactive) | 111 | 9.9% (inactive) | 98.5 | -0.457 (inactive) | -1.5e-05 (inactive) | 0.00504 (inactive) | inactive | 5.61% (inactive) | 11.6% (inactive) |  |
| CCOC(=O)c1cnc(-n2nc(C)cc2C)nc1NC(C)c1ccccc1 (stereo unspecified) | 605 | -9.5% (inactive) | 8.7% (inactive) | 94.4 | 13.2% (inactive) | 93.5 | -0.57 (inactive) | -9.1e-05 (inactive) |  |  | 8.07% (inactive) | 0.674% (inactive) | 0.00529 (inactive) |
| CCN(CC)C(=O)CSc1nc2ccccc2c(=O)n1CCC(=O)NCc1ccc(F)cc1 | 471 | -6.6% (inactive) | 15.2% (inactive) | 108 | -22% (inactive) | 112 | -0.516 (inactive) | 5.1e-05 (inactive) |  |  | -10.2% (inactive) | -7.71% (inactive) | 0.00599 (inactive) |
| Cc1ccc(NC(=O)CC2Nc3ccccc3NC2=O)cc1Cl (stereo unspecified) | 357 | 1.4% (inactive) | 14.7% (inactive) | 84.3 | -45.4% (inactive) | 99.7 | -0.545 (inactive) | -1.9e-05 (inactive) |  |  | -4.9% (inactive) | -16.9% (inactive) | 0.00597 (inactive) |
| CCOC(=O)c1oc2ccccc2c1CSc1nnnn1-c1ccc(OC)cc1 | 381 | -7.7% (inactive) | 6.8% (inactive) | 95.4 | -102% (inactive) | 110 | -0.54 (inactive) | -4.1e-05 (inactive) |  |  | 25.7% (inactive) | 30.2% (inactive) | 0.00514 (inactive) |
| Cc1nc2c3cnn(-c4ccccc4)c3ncn2n1 | 470 | 1.7% (inactive) | -9.9% (inactive) | 105 | -62.2% (inactive) | 108 | -0.406 (inactive) | 8.7e-05 (inactive) |  |  | -1.03% (inactive) | -18.2% (inactive) | 0.00848 (inactive) |
| Cn1c(Cc2csc(N)n2)nnc1SCC(=O)NCc1ccccc1 | 447 | 7.3% (inactive) | 9.5% (inactive) | 95.3 | -12.6% (inactive) | 118 | -0.58 (inactive) | -9.4e-06 (inactive) |  |  | -2.1% (inactive) | 13.3% (inactive) | 0.00622 (inactive) |
| O=C(CSc1nc(C2CCCCC2)n(-c2ccccc2)n1)NCCN1C(=O)CSC1=O | 382 | -5.9% (inactive) | 8% (inactive) | 112 | -13.3% (inactive) | 140 | -0.572 (inactive) | -4.9e-05 (inactive) |  |  | 15.1% (inactive) | 23.3% (inactive) | 0.00728 (inactive) |
| Cc1cccc(N2CCN(C(=O)Cn3ccc4ccccc4c3=O)CC2)c1C | 340 | 11% (inactive) | 3.8% (inactive) | 95.6 | -4.9% (inactive) | 94 | -0.568 (inactive) | 2.6e-06 (inactive) |  |  | -3.75% (inactive) | -30.8% (inactive) | 0.00591 (inactive) |
